Source: ChEMBL document CHEMBL3286102, “Benzofuran derivatives as anticancer inhibitors of mTOR signaling” (Eur J Med Chem, 2014)
Calls of active or inactive are those of the source. The rule behind the calls is not given here.

Columns and labels:
SQ20B = test: Cytotoxicity against human SQ20B cells after 72 hrs by MTT assay; type: functional, cell-based
Method in brief: (§1)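 Monolayer culture in RPMI with 10% fetal calf serum, 2 mM glutamine, penicillin/streptomycin, 37 °C, humidified 5% CO2, checked for Mycoplasma. Cells seeded at 2 × 10³/well; after drug exposure, 0.4 mg/ml MTT for 4 h at 37 °C. Formazan dissolved in DMSO, absorbance read at 560 nm. Untreated cells served as positive control, drug medium without cells as negative control.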

mTORC1 (Homo sapiens) [1] = biological target: T1, mTORC1 (Homo sapiens) (UniProt P42345+Q8N122+Q9BVC4); test: Inhibition of mTORC1 in human SK-HEP1 cells assessed as reduction of 4-EBP1 phosphorylation at 0.1 to 8 uM after 24 hrs by Western blotting; type: cell-based
T1 sequence (Q8N122 whole entry, looked up, other chains not shown): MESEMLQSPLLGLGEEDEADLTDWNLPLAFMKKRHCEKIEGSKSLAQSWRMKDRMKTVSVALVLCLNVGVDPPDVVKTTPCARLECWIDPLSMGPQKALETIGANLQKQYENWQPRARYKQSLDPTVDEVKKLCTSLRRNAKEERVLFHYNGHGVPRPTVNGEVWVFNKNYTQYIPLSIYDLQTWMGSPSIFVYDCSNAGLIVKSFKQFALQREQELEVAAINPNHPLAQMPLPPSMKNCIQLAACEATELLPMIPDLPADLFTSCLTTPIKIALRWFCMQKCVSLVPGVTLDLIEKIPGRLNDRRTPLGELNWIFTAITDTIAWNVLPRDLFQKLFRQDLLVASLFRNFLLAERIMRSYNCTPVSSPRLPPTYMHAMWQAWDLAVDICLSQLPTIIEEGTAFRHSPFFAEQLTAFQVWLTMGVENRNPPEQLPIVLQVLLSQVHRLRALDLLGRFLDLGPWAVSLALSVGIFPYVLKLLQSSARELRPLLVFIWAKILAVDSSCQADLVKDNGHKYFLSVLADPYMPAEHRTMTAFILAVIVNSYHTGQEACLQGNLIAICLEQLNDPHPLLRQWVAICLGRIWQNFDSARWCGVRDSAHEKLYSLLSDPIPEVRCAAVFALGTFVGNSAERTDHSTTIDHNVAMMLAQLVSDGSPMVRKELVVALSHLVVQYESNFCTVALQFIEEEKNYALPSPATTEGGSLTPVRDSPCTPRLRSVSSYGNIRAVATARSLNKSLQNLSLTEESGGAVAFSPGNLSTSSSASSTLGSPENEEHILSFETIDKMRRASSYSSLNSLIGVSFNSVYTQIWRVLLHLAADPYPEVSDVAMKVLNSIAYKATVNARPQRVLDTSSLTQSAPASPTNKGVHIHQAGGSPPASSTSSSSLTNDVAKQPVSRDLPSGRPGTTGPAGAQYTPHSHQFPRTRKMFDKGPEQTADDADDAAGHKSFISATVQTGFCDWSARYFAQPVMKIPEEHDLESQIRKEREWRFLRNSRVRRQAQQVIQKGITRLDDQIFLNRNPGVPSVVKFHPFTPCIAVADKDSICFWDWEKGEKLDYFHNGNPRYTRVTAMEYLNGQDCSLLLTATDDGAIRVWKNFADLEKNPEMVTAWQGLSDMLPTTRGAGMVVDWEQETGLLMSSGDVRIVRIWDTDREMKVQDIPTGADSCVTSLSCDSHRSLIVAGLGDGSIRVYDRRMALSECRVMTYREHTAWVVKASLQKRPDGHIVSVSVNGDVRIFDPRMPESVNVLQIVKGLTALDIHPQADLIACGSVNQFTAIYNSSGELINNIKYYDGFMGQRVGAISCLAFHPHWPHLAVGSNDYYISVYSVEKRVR
T1 sequence (Q9BVC4 whole entry, looked up, other chains not shown): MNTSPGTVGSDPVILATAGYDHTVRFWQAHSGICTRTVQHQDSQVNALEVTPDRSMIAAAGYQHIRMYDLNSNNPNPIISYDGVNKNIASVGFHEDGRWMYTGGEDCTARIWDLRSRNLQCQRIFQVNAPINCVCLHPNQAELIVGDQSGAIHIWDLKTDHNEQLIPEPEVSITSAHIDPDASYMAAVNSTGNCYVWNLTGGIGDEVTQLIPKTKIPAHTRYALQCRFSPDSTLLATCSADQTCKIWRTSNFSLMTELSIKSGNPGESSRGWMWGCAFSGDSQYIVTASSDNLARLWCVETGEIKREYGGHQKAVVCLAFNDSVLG
Method in brief: (§2)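 Membranes were blocked in 5% milk/0.05% Tween 20-PBS and probed overnight with primary antibody against p-S6, p-4EBP1 or p-Akt (S473). Detection used HRP secondary antibody and enhanced chemiluminescence.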

mTORC1 (Homo sapiens) [2] = biological target: T1, mTORC1 (Homo sapiens); test: Inhibition of mTORC1 in human COLO205 cells assessed as reduction of S6 phosphorylation at 0.1 to 8 uM after 24 hrs by Western blotting; type: cell-based; details: COLO 205; method in brief: as §2
mTORC1 (Homo sapiens) [3] = biological target: T1, mTORC1 (Homo sapiens); test: Inhibition of mTORC1 in human SK-HEP1 cells assessed as reduction of S6 phosphorylation at 0.1 to 8 uM after 24 hrs by Western blotting; type: cell-based; method in brief: as §2
mTORC1 (Homo sapiens) [4] = biological target: T1, mTORC1 (Homo sapiens); test: Inhibition of mTORC1 in human COLO205 cells assessed as reduction of 4-EBP1 phosphorylation at 0.1 to 8 uM after 24 hrs by Western blotting; type: cell-based; details: COLO 205; method in brief: as §2
HOP-62 = test: Cytotoxicity against human HOP62 cells after 72 hrs by MTT assay; type: functional, cell-based; method in brief: as §1
COLO 205 = test: Cytotoxicity against human COLO205 cells after 72 hrs by MTT assay; type: functional, cell-based; method in brief: as §1
mTORC1 (Homo sapiens) [5] = biological target: T1, mTORC1 (Homo sapiens); test: Inhibition of mTORC1 in human SK-HEP1 cells assessed as AKT phosphorylation at Ser473 at 0.1 to 8 uM after 24 hrs by Western blotting; type: cell-based; method in brief: as §2
mTORC1 (Homo sapiens) [6] = biological target: T1, mTORC1 (Homo sapiens); test: Inhibition of mTORC1 in human COLO205 cells assessed as AKT phosphorylation at Ser473 at 0.1 to 8 uM after 24 hrs by Western blotting; type: cell-based; details: COLO 205; method in brief: as §2

COc1ccc(-c2cc3c(CN4CCC(N5CCCCC5)CC4)c(O)ccc3o2)cc1
IC50 (SQ20B): 0.85 µM

Oc1ccc2oc(-c3cccs3)cc2c1CN1CCC(N2CCCCC2)CC1
IC50 (SQ20B): 2.7 µM

Oc1ccc2oc(-c3ccccc3Cl)cc2c1CN1CCC(N2CCCCC2)CC1
IC50 (SQ20B): 2.6 µM

CO[C@H]1C[C@@H]2CC[C@@H](C)[C@@](O)(O2)C(=O)C(=O)N2CCCC[C@H]2C(=O)O[C@H]([C@H](C)C[C@@H]2CC[C@@H](O)[C@H](OC)C2)CC(=O)[C@H](C)/C=C(\C)[C@@H](O)[C@@H](OC)C(=O)[C@H](C)C[C@H](C)/C=C/C=C/C=C/1C
inhibition (mTORC1 (Homo sapiens) [1]): Active
inhibition (mTORC1 (Homo sapiens) [2]): Active
inhibition (mTORC1 (Homo sapiens) [3]): Active
inhibition (mTORC1 (Homo sapiens) [4]): Active

Oc1ccc2oc(-c3ccc4ccccc4c3)cc2c1CN1CCC(N2CCCCC2)CC1
IC50 (SQ20B): 2.8 µM

O=S(=O)(Oc1ccc2oc(-c3ccccc3)cc2c1CN1CCC(N2CCCCC2)CC1)C(F)(F)F
IC50 (SQ20B): 2.8 µM

Cc1c(-c2ccccc2)oc2ccc(O)c(CN3CCC(N4CCCCC4)CC3)c12
IC50 (SQ20B): 1.2 µM

CN(C)Cc1c(O)ccc2oc(-c3ccccc3)cc12
IC50 (SQ20B): 32 µM

O=S(=O)(Nc1ccc2oc(-c3ccccc3)cc2c1CN1CCC(N2CCCCC2)CC1)C(F)(F)F
IC50 (SQ20B): 2.1 µM

COc1cccc2cc(-c3nc([C@H]4CC[C@H](C(=O)O)CC4)n4ncnc(N)c34)[nH]c12
Activity (HOP-62): Active
Activity (COLO 205): Active

Oc1ccc2oc(-c3cccc4ccccc34)cc2c1CN1CCC(N2CCCCC2)CC1
IC50 (SQ20B): 0.86 µM

Oc1ccc2oc(-c3ccc(Cl)c(Cl)c3)cc2c1CN1CCC(N2CCCCC2)CC1
IC50 (SQ20B): 2.3 µM

Oc1ccc2oc(-c3cccc(Cl)c3)cc2c1CN1CCC(N2CCCCC2)CC1
IC50 (SQ20B): 0.92 µM

Oc1ccc2oc(-c3ccccc3)nc2c1CN1CCC(N2CCCCC2)CC1
IC50 (SQ20B): 6.5 µM

Oc1ccc2oc(-c3ccco3)cc2c1CN1CCC(N2CCCCC2)CC1
IC50 (SQ20B): 4 µM

OCc1c(-c2ccccc2)oc2ccc(O)c(CN3CCC(N4CCCCC4)CC3)c12
IC50 (SQ20B): 3.4 µM

COc1ccc(-c2cc3c(CN4CCC(N(C)C)CC4)c(O)ccc3o2)cc1
IC50 (SQ20B): 1.2 µM

COc1ccc(-c2cc3c(CN4CCC(N5CCCCC5)CC4)c(O)ccc3o2)c(OC)c1
IC50 (SQ20B): 1.1 µM

Oc1ccc2c(ccn2Cc2ccccc2)c1CN1CCC(N2CCCCC2)CC1
IC50 (SQ20B): 17 µM

Oc1ccc2[nH]c(-c3ccccc3)nc2c1CN1CCC(N2CCCCC2)CC1
IC50 (SQ20B): 21 µM

c1ccc(-c2cc3c(CN4CCC(N5CCCCC5)CC4)cccc3o2)cc1
IC50 (SQ20B): 7.5 µM

Oc1ccc2oc(-c3ccccc3OCc3ccccc3)cc2c1CN1CCC(N2CCCCC2)CC1
IC50 (SQ20B): 0.38 µM
Activity (HOP-62): Active
Activity (COLO 205): Active

COc1cccc(-c2cc3c(CN4CCC(N5CCCCC5)CC4)c(O)ccc3o2)c1
IC50 (SQ20B): 2 µM

c1ccc(-c2cc3c(CN4CCC(N5CCCCC5)CC4)nccc3o2)cc1
IC50 (SQ20B): 18 µM

Oc1ccc2oc(-c3ccc(Cl)cc3)cc2c1CN1CCC(N2CCCCC2)CC1
IC50 (SQ20B): 0.86 µM

COc1ccccc1-c1cc2c(CN3CCC(N4CCCCC4)CC3)c(O)ccc2o1
IC50 (SQ20B): 1.3 µM

Oc1ccc2cc(-c3ccccc3)oc2c1CN1CCC(N2CCCCC2)CC1
IC50 (SQ20B): 11 µM

CCOC(=O)c1c(-c2ccccc2)oc2ccc(O)c(CN3CCC(N4CCCCC4)CC3)c12
IC50 (SQ20B): 1.5 µM

COc1ccc2oc(-c3ccccc3OCc3ccccc3)cc2c1CN1CCC(N(C)C)CC1
inhibition (mTORC1 (Homo sapiens) [1]): Active
IC50 (SQ20B): 0.46 µM
inhibition (mTORC1 (Homo sapiens) [2]): Active
inhibition (mTORC1 (Homo sapiens) [3]): Active
inhibition (mTORC1 (Homo sapiens) [4]): Active
Activity (HOP-62): Active
Activity (COLO 205): Active

CO[C@H]1C[C@@H]2CC[C@@H](C)[C@@](O)(O2)C(=O)C(=O)N2CCCC[C@H]2C(=O)O[C@H]([C@H](C)C[C@@H]2CC[C@@H](OCCO)[C@H](OC)C2)CC(=O)[C@H](C)/C=C(\C)[C@@H](O)[C@@H](OC)C(=O)[C@H](C)C[C@H](C)/C=C/C=C/C=C/1C [EVEROLIMUS]
inhibition (mTORC1 (Homo sapiens) [5]): inactive
inhibition (mTORC1 (Homo sapiens) [1]): Active
IC50 (SQ20B): 7.3 µM
inhibition (mTORC1 (Homo sapiens) [2]): Active
inhibition (mTORC1 (Homo sapiens) [3]): Active
inhibition (mTORC1 (Homo sapiens) [4]): Active
Activity (HOP-62): inactive
inhibition (mTORC1 (Homo sapiens) [6]): inactive
Activity (COLO 205): Active

Oc1ccc2occ(-c3ccccc3)c2c1CN1CCC(N2CCCCC2)CC1
IC50 (SQ20B): 11 µM

Cn1c(-c2ccccc2)cc2c(CN3CCC(N4CCCCC4)CC3)c(O)ccc21
IC50 (SQ20B): 19 µM

COc1ccc2oc(-c3ccccc3)cc2c1CN1CCC(N2CCCCC2)CC1
IC50 (SQ20B): 2.5 µM

Oc1ccc2oc(-c3ccccc3)cc2c1CN1CCC(N2CCCCC2)CC1
IC50 (SQ20B): 1.4 µM
Activity (HOP-62): Active
Activity (COLO 205): Active
